# This is a sample that favours compounds with a hit; in the whole collection about 3% have one here.
# TRPC6 inhibitor – mouse TRPC6 channel inhibition; Q61143; AID 2553; HEK293-TRPC6, membrane potential dye, ACh-evoked depolarization; hits give low values; B-score at 10 µM; 310,000 tested, 1.1% active;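 active = B-score under library mean minus 3 SD, initial fluorescence not abnormally high, positive integrated signal ratio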;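 also: B-score derived from integrated fluorescence ratio over the kinetic read; more negative B-score means stronger inhibition of depolarization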
# TRPC6 act – activates the mouse TRPC6 cation channel | 310,000 tested, 0.13% active | Q61143 | B-score at 10 µM | HEK293-TRPC6 membrane potential dye fluorescence; hits give high values | AID 2550;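 active = B-score of the integrated fluorescence ratio above library mean plus 3 SD, and starting fluorescence ratio within library mean plus 5 SD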;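 also: higher score means more depolarization so channel activation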
# TRPC4 PAM – allosterically enhances the mouse TRPC4 cation channel | Q9QUQ5 | HEK293 TRPC4beta/mu-opioid, DAMGO EC20, Fluo-4 Ca2+ flux; hits give high values | B-score at 10 µM | 310,000 tested, 0.42% active | AID 2227;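 active = B-score of calcium response area above 5 SD of library B-scores, with initial fluorescence ratio within 5 SD of library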;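 also: B-score of integrated fluorescence ratio over time as area under calcium response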
# Target sequence (Q9QUQ5 whole entry, looked up): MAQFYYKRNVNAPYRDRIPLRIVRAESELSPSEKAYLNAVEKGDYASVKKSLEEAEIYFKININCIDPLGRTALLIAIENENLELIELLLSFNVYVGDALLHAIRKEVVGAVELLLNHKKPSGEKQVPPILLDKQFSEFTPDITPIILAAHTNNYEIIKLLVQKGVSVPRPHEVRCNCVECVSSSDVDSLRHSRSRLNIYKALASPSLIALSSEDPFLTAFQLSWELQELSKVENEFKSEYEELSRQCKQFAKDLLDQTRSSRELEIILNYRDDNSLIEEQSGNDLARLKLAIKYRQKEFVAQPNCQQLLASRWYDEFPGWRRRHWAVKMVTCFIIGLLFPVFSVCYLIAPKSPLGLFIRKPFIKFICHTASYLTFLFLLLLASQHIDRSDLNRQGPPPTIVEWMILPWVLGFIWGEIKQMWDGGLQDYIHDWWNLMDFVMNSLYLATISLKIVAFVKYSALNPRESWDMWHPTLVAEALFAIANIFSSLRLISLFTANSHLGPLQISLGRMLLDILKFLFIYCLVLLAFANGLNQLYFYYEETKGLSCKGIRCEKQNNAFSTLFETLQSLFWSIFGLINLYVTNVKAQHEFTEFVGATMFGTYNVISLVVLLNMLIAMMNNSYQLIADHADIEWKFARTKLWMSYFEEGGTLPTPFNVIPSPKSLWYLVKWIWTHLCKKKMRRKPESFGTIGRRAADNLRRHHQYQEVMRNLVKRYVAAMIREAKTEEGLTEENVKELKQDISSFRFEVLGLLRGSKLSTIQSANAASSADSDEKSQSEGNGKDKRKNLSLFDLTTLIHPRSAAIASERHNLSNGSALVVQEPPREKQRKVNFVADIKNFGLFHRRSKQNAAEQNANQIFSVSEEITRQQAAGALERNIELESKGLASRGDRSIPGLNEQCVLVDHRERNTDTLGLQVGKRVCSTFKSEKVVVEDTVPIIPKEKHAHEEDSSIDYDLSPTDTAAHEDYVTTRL
# TRPC4 block – TRPC4 (mouse) channel inhibition. 300,000 tested, 0.39% active. AID 2247. B-score at 10 µM. HEK293 TRPC4beta/mu-opioid, DAMGO-evoked Fluo4 calcium flux; hits give low values;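 active = B-score over 3 SD under the library average, no early fluorescence shift, positive overall ratio signal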
#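 Material: HEK293 cells with stable TRPC4beta plus mu-opioid receptor expression; probe or stimulus: DAMGO in two steps, submaximal then maximal; technique: Fluo4 calcium fluorescence by kinetic imaging, 5 s 1 Hz baseline; measure: integrated fluorescence ratio relative to baseline, converted to per-well B score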
# Kir21 block – inhibitors of mouse Kir2.1 inward-rectifier potassium channel; P35561; HEK293-Kir2.1, FluxOR thallium flux fluorescence; hits give low values; B-score at 10 µM; 310,000 tested, 0.85% active; AID 1672;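 active = fluorescence ratio B-score at or below minus 3 SD of library scores, with starting-brightness B-score within 2 SD, cut at about -4.2 in these data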;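 also: channel flux triggered by added potassium and thallium sulfate stimulus; B-score of peak minus minimum fluorescence over baseline after thallium stimulus; more negative B-score means stronger Kir2.1 block with less thallium influx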
# TRPC4 agonist – activators of mouse TRPC4 channel. Q9QUQ5. HEK293 TRPC4beta/mu-opioid, Fluo4 calcium fluorescence; hits give high values. B-score at 10 µM. 310,000 tested, 0.49% active;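 active = B-score above 5 SD of library B-scores, and initial fluorescence ratio not above library mean plus 5 SD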;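 also: positive B-score marks a calcium rise read as TRPC4 activation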
#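 Assay system – TRPC4beta and mu-opioid receptor HEK293 stable cells · Measured by – Fluo4 fluorescence, kinetic · Schedule – dye loading 45 min room temperature, 110 s kinetic read · Read-out – B-scored integrated calcium fluorescence ratio · Controls – buffer and maximal DAMGO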
# Active calls of the source: *; i = inactive.
SMILES,TRPC6 inhibitor,TRPC6 act,TRPC4 PAM,TRPC4 block,Kir21 block,TRPC4 agonist
CCN(CC)CCCNC(=O)Cn1cnc2ccc(S(=O)(=O)N3CCC(C)CC3)cc2c1=O,i,i,12*,i,2.7,i
CCc1cc(C(=O)N(CCCOC)c2c(N)n(Cc3ccccc3)c(=O)[nH]c2=O)sc1C,i,i,i,i,-0.16,i
CCN(CC)CCNC(=O)c1cc(-c2cccnc2)nc2ccc(S(=O)(=O)N3CCC(C)CC3)cc12,i,i,i,i,-5.7*,i
O=C(/C=C/c1cccs1)NC(=S)NNC(=O)c1ccccc1O,i,i,i,i,0.13,47*
Cc1ccc(-c2nnc(N3CCC(C)CC3)c3ccccc23)cc1C,i,i,63*,i,0.95,i
CC(C)Cn1cnc2c(c(-c3ccccc3)c(-c3ccccc3)n2Cc2ccco2)c1=N,-5*,i,i,i,-9.7*,i
CN(C)c1ccc(NC(=O)CN2CCN(S(=O)(=O)c3cc(Cl)ccc3Cl)CC2)cc1,i,i,i,i,-0.1,i
CN(C)CCCN(C(=O)c1ccc(S(=O)(=O)N2CCc3ccccc3C2)cc1)c1nc2c(F)cc(F)cc2s1,i,i,i,i,0.85,58*
Cc1ccc(C(=O)c2coc3ccc(O)c(CN4CCN(C)CC4)c23)cc1,i,i,i,i,-4.6*,i
COCCN(C(=O)Cn1nnc2ccccc21)C(C(=O)NC1CCCC1)c1cccc(OC)c1OC (stereo unspecified),i,i,i,i,-1.8,i
CCOc1cc(CNCCO)cc(Br)c1OCc1ccccc1Cl,i,i,i,i,-9*,i
COc1ccc(Br)cc1CN(C)CC(=O)Nc1cc(Cl)ccc1Cl,i,i,i,i,-5.7*,i
CC(=O)n1c2c(c3ccccc31)OC(N)=C(C#N)C2c1ccc(C(C)C)cc1 (stereo unspecified),i,i,12*,i,1.4,i
CC(C)c1ccc(NC(=S)N(C)CCc2ccccn2)cc1,i,i,i,i,-1,107*
COc1cc(/C=C/C(=O)O)cc(S(=O)(=O)Nc2ccc3nc(SC)sc3c2)c1OC,i,i,i,i,0.41,i
CCCn1c(=O)c(C(=O)NNC(=O)c2ccccc2Cl)c(O)c2ccccc21,i,i,i,i,0.01,48*
Cc1ccc(S(=O)(=O)Nc2cc(C)c(O)cc2C)cc1,i,i,i,i,-4.9*,i
COc1ccccc1NC(=O)CCN1C(=O)c2ccccc2C1=O,i,i,i,i,0.54,i
Brc1ccccc1OCCCCCN1CCOCC1,i,i,11*,i,-0.7,i
COCCn1c(SCC(=O)Nc2ccccc2OC)nc2c([nH]c3ccccc32)c1=O,i,i,i,-7*,0.08,i
Cn1c(CO)cnc1-c1ccccc1,i,i,i,i,0.1,i
O=C([O-])c1ccccc1-[n+]1c(-c2ccccc2)cc(-c2ccccc2)cc1-c1ccccc1,i,i,i,i,-4.6*,i
COc1ccc(C2CC3(CC(C)(C)NC(SC)=N3)Oc3cc(O)cc(C)c32)cc1 (stereo unspecified),i,i,i,i,-5.3*,i
CNC(=O)c1cc2cc(OC)ccc2oc1=O,i,i,i,i,0.59,i
c1ccc(Cc2ccc(OCCCNC3CCCC3)cc2)cc1,i,i,i,i,-8.1*,i
SMILES,TRPC6 inhibitor,TRPC6 act,TRPC4 PAM,TRPC4 block,Kir21 block,TRPC4 agonist
O=C(OCCOCCN=C1NS(=O)(=O)c2ccccc21)c1ccccc1Br,i,i,i,i,0.01,i
N#Cc1c(N)sc2c1CCCCCC2,i,i,i,-7*,2.1,i
C=CCNc1nc(Nc2ccc([N+](=O)[O-])cc2)nc(N2CCCC2)n1,i,i,i,i,0.18,i
COC(=O)[C@@]12CCCCN1[C@H](c1ccc(-c3ccc(C(C)=O)cc3)c(OC)c1)[C@@H]1C(=O)N(C)C(=O)[C@@H]12,i,i,i,i,-0.88,i
CC(C)(C)OC(=O)N1CCC[C@H]1c1nnc(SCc2ccc(Cl)cc2)o1,i,i,i,i,-7.5*,i
COc1ccc(COC(=O)C2CCN(S(=O)(=O)c3ccc(C)cc3)CC2)cc1,i,i,i,i,0.95,i
c1coc(CNc2nc(N3CCCCC3)nc3ccccc23)c1,i,i,i,i,-4.6*,i
CN(C)C(CNC(=O)CCc1nc2ccccc2s1)c1ccccc1 (stereo unspecified),i,i,i,-7*,-3,i
CCOc1ccccc1O[C@H](c1ccccc1)[C@H]1CNCCO1,i,i,i,i,-4.1,161*
CCC(CC)c1nnc(NC(=O)CN2C(=O)NC3(CCCC3)C2=O)s1,i,i,i,i,0.3,i
CC[C@@H](C)[C@H](CN[C@H](CNC)C(C)C)NC[C@@H](C)c1ccc(CC(C)C)cc1,i,i,i,i,-8.8*,i
Cc1cc(C)c(C)c(OCCCn2ccnc2)c1,i,i,i,i,1.4,i
COc1ncnc(-c2ccccc2)c1-c1ccccc1,i,i,i,i,-1.7,i
CCN1CCN(c2ccc(S(=O)(=O)N3CCOCC3)cc2NC(=O)c2ccc(Cl)cc2Cl)CC1,i,i,i,i,-0.08,i
CS(=O)(=O)Nc1ccc(C2=NN(S(=O)(=O)c3ccc(F)cc3)C(c3ccco3)C2)cc1 (stereo unspecified),i,i,i,i,-2,i
O=C(C1=C(O)C(=O)N(CCCn2ccnc2)C1c1cccc(Br)c1)c1ccco1 (stereo unspecified),i,i,i,i,-1.2,i
CCC(C)(C)NC(=O)C(c1sccc1C)N(Cc1ccco1)C(=O)c1csnn1 (stereo unspecified),-5.8*,i,i,i,-0.87,i
CCCCC(CC)CNS(=O)(=O)c1ccc2c(c1)CCN2C(=O)CCC(=O)O (stereo unspecified),i,i,i,i,-8*,i
CN(C)CCN(C(=O)c1ccc(S(=O)(=O)N2CCc3ccccc32)cc1)c1nc2ccc(F)cc2s1,i,i,i,i,0.39,i
C=CCSc1nsc(NC(=O)Nc2ccc(F)cc2)n1,i,i,11*,i,-2,i
CN1CCN(CCOC2Cc3ccccc3Sc3ccc(Cl)cc32)CC1 (stereo unspecified),i,i,i,i,-10*,i
Clc1cncc(Cl)c1NNc1c2ccccc2nc2ccccc12,i,i,i,i,-1.2,i
CN(CCCC1CCCC1)C(=O)CC1C(=O)NCCN1Cc1cccc(F)c1F (stereo unspecified),i,i,i,i,-0.03,i
CCC(=O)NCCc1nc2ccccc2n1Cc1ccc(C)cc1,i,i,i,i,-3.7,i
COc1ccc(C(=O)C2CCCN(S(=O)(=O)c3ccc(C(C)=O)cc3)C2)c(C)c1 (stereo unspecified),i,i,i,i,0.19,i
